The target in experiment [1] is Cannabinoid receptor 2 (Mus musculus) (UniProt P47936). The experiment can be described thus: Binding affinity to cannabinoid CB2 receptor in non transfected BALB/c mouse CD4+ T cells at 5 uM after 30 mins […] by confocal microscopic analysis. As to conditions: T-cell. The format is cell-based.
For experiment [2], the target named is Cannabinoid receptor 1 (Homo sapiens) (UniProt P21554). The experiment can be described thus: Displacement of [3H]-CP55940 from cannabinoid CB1 receptor at 10 uM. In outline: (§1)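 Single-point competitive radioligand binding screen at 10 µM test concentration, measured as % inhibition of radioligand binding. Radioligands: [3H]CP55940 for CB1, [3H]ketanserin for 5-HT2A, [3H]mesulergine for 5-HT2C. Run by the NIMH Psychoactive Drug Screening Program.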
(In general: Loss of bound radioactivity is the signal in a displacement assay; it reports binding, not function.)

In experiment [3] the target is Cannabinoid receptor 2 (Mus musculus) (UniProt P47936). The experiment can be described thus: Binding affinity to cannabinoid CB2 receptor in non transfected BALB/c mouse CD4+ T cells at 0.1 uM after 30 mins using […] by confocal microscopic analysis. As to conditions: T-cell. The experiment is classed as cell-based.
Experiment [4] addresses T1, 5-hydroxytryptamine receptor 2C (Homo sapiens) (UniProt P28335).
T1 sequence (whole entry): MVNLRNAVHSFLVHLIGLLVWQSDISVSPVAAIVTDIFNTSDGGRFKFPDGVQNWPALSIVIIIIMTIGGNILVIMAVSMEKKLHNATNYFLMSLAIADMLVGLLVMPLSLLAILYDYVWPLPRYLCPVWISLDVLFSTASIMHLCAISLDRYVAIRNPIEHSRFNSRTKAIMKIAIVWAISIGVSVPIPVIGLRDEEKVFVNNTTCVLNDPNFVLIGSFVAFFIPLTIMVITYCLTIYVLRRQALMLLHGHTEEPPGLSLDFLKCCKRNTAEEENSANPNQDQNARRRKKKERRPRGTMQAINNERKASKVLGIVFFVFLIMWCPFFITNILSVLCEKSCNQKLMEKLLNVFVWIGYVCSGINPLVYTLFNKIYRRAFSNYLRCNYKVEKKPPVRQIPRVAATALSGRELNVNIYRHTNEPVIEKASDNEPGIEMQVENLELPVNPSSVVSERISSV
The experiment can be described thus: Displacement of [3H]-mesulergine from 5HT2C receptor at 10 uM. In outline:
as §1

The target of experiment [5] is Cannabinoid receptor 2 (Mus musculus) (UniProt P47936). The experiment is described as follows: Binding affinity to cannabinoid CB2 receptor in non transfected BALB/c mouse CD4+ T cells after 30 mins […] by confocal microscopic analysis in presence of CB2 receptor agonist GW842166X. The format is cell-based. As to conditions: T-cell.
Experiment [6] has the same target. The experiment is described as follows: Binding affinity to cannabinoid CB2 receptor in mouse B lymphocytes at 5 uM after 30 mins using PE-conjugated anti-B220 antibody staining by flow cytometric analysis. The experiment is classed as cell-based. In outline: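 Lung mononuclear cells from mice were prepared by collagenase digestion of lung tissue. They were stained with PE-conjugated anti-B220 antibody and NBD-labelled probe at 5 µM on ice for 30 min, then analysed by flow cytometry.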
(In general: A flow cytometer gives signals particle by particle.)

Experiment [7] concerns the target 5-hydroxytryptamine receptor 2A (Homo sapiens) (UniProt P28223). The experiment is described as follows: Displacement of [3H]-kentanserin from 5HT2A receptor at 10 uM. In short, it runs like this:
as §1

The target of experiment [8] is Cannabinoid receptor 2 (Mus musculus) (UniProt P47936). The experiment can be described thus: Binding affinity to cannabinoid CB2 receptor in mouse B lymphocytes at 5 uM after 30 mins using PE-conjugated anti-B220 antibody staining by flow cytometric analysis in presence of GW842166X. The experiment is classed as cell-based. In outline: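 Mouse lung mononuclear cells, prepared by collagenase digestion, were first preincubated on ice for 5 min with the CB2 agonist GW842166X at 100 µM. They were then stained with PE-conjugated anti-B220 antibody and NBD-labelled probe at 5 µM on ice for 30 min, and analysed by flow cytometry.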

Experiment [9] has the same target. The experiment can be described thus: Binding affinity to cannabinoid CB2 receptor in non transfected BALB/c mouse CD4+ T cells at 1 uM after 30 mins using PE-conjugated […] antibody staining by confocal microscopic analysis. The format is cell-based. Particulars: T-cell. In outline: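 T cells were purified from peripheral lymph nodes of BALB/c mice and stained with PE-conjugated anti-CD4 antibody plus NBD-labelled probe at 0.1, 1.0 or 5 µM. Incubation on ice for 30 min is stated for the 5 µM condition. CD4+ cells were imaged by confocal microscopy (x40).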

The target of a further experiment is Cannabinoid receptor 2 (Homo sapiens, UniProt P34972). The experiment can be described thus: Displacement of [3H]-CP55940 from human recombinant cannabinoid CB2 receptor expressed in CHO-K1 cells. The experiment is classed as cell-based.

The term inhibition denotes the drop in the measured response relative to a control, in per cent. A high value points to a strong effect. Broadly, the Ki is a dissociation constant, usually derived from enzyme kinetics or from competition with a known ligand.

Each structure is given as a SMILES string. Activity calls are given as the source filed them. The calls are words filed in the database; no cut-off is given here.

Chain of Cannabinoid receptor 2 (Mus musculus) (P47936 whole entry): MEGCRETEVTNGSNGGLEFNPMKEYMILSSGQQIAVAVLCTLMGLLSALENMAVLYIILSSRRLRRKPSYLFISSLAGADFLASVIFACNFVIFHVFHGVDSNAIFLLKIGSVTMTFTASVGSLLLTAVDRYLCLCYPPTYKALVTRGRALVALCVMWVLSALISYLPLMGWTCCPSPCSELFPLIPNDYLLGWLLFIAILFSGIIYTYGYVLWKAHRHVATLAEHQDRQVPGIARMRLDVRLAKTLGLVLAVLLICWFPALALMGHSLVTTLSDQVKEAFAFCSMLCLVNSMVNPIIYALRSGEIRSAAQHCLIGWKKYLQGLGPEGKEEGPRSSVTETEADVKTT
Chain of Cannabinoid receptor 2 (P34972 whole entry): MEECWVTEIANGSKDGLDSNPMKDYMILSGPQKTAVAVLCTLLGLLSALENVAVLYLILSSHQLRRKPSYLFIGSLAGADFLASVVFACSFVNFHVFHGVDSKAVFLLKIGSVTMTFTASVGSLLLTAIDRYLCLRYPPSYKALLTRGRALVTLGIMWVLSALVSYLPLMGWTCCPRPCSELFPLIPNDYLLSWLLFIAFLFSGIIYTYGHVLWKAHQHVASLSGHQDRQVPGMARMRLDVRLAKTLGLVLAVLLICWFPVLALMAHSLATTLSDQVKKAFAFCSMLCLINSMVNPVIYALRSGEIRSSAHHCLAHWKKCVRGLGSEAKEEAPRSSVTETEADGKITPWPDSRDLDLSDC
Chain of 5-hydroxytryptamine receptor 2A (Homo sapiens) (P28223 whole entry): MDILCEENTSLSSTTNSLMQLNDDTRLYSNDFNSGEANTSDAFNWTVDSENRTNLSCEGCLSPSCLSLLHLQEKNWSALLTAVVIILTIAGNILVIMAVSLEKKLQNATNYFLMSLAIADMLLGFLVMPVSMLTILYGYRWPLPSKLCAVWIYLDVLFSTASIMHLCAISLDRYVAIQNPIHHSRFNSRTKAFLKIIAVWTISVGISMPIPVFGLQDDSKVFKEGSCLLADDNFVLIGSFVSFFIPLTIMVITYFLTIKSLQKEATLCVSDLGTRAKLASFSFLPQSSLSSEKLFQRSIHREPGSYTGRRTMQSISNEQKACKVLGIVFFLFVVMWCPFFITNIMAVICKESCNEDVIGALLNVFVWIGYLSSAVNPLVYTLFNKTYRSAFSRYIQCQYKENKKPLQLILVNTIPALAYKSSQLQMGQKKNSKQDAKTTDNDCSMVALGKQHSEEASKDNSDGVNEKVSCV
Chain of Cannabinoid receptor 1 (Homo sapiens) (P21554 whole entry): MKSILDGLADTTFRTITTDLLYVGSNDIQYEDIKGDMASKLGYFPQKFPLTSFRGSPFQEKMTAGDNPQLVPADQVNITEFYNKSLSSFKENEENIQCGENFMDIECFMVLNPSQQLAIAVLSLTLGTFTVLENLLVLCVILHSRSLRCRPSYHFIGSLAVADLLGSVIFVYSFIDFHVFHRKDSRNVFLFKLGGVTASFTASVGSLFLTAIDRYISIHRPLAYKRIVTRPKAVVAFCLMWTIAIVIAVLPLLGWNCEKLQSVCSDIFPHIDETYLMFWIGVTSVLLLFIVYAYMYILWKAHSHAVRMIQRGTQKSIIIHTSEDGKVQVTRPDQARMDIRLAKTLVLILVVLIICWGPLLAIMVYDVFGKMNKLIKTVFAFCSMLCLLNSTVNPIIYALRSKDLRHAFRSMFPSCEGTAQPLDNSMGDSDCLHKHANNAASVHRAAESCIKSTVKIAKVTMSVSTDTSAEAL

Turning to `CCCCCN1C(=O)/C(=N\NC(=O)CN(C)c2ccc([N+](=O)[O-])c3nonc23)c2ccc(OC)cc21`, the result in experiment [1] and in experiment [6] was Active. In addition, the inhibition in experiment [2], in experiment [4] and in experiment [7] was < 40% throughout. Moreover, the outcome in experiment [3], in experiment [5], in experiment [8] and in experiment [9] was inactive. Besides, the inhibition constant Ki at Cannabinoid receptor 2 was determined as 387 nM.

These data come from ChEMBL document CHEMBL1833906, “Design and evaluation of a novel fluorescent CB2 ligand as probe for receptor visualization in immune cells” (Bioorg Med Chem Lett, 2011).
